Results as given in ChEMBL document CHEMBL4480428, “Anti-inflammatory Lathyrane Diterpenoids from Euphorbia lathyris” (J Nat Prod, 2019).
The source made the active and inactive calls. The rule behind the calls is not given here.

Experiments:
RAW264.7 [1] = assay: Anti-inflammatory activity in mouse RAW264.7 cells assessed as inhibition of LPS-induced nitric oxide production preincubated for 3 hrs followed by LPS-stimulation and measured after 24 hrs by Griess assay; assay type: functional, cell-based
Method in brief: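 Mouse macrophage RAW264.7 cells (ATCC) grown in DMEM with 10% FBS and penicillin/streptomycin at 37 °C, 5% CO2. Seeded at 5000 cells/well and cultured overnight. Medium replaced with compound-containing medium (0−100 μM) for 3 h, then 1 μg/mL LPS added for 24 h. Supernatant mixed 1:1 with Griess reagent for 10 min at room temperature, absorbance read at 540 nm. Nitrite quantified from a standard curve; IC50 taken from inhibition rates across a concentration gradient.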

RAW264.7 [2] = assay: Cytotoxicity against mouse RAW264.7 cells assessed as reduction in cell viability after 24 hrs by CCK8 assay; assay type: cell-based; details: RAW264.7, 24 h
Method in brief: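 RAW264.7 macrophages cultured in DMEM with 10% FBS and penicillin/streptomycin at 37 °C, 5% CO2. Cells exposed to compound for 24 h. Viability measured by CCK8 kit following the manufacturer's instructions.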

RAW264.7 [3] = assay: Cytotoxicity against mouse RAW264.7 cells assessed as reduction in cell viability at 100 uM after 24 hrs by CCK8 assay; assay type: cell-based; details: raw264.7, 24 h
Method in brief: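 Cells were exposed to compound across 0–100 range for 24 h. Viability was then measured by CCK8 assay on the well supernatant, following kit instructions. Comparison was made with cells given 0 μM compound.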

RAW264.7 [4] = assay: Anti-inflammatory activity in mouse RAW264.7 cells assessed as inhibition of LPS-induced IL1beta production preincubated for 3 hrs followed by LPS-stimulation and measured after 24 hrs by ELISA; assay type: functional, cell-based
Method in brief: (§1)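 Cells were pretreated with compound at 2.5, 5 or 10 μM for 3 h, then stimulated with 1 μg/mL LPS for 24 h. IL-1β and IL-6 were quantified in collected supernatants by commercial ELISA kits. Significance was assessed against unstimulated, untreated control.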

RAW264.7 [5] = assay: Anti-inflammatory activity in mouse RAW264.7 cells assessed as inhibition of LPS-induced IL-6 production preincubated for 3 hrs followed by LPS-stimulation and measured after 24 hrs by ELISA; assay type: functional, cell-based; method in brief: as §1
[6] = target: T1, NF-kappa-B inhibitor alpha (Mus musculus) (UniProt Q9Z1E3); assay: Inhibition of IkappaBalpha phosphorylation in LPS-stimulated mouse RAW264.7 cells assessed as reduction in iNOS expression preincubated for 3 hrs followed by LPS-stimulation and measured by Western blot analysis; assay type: cell-based
T1 sequence (whole entry): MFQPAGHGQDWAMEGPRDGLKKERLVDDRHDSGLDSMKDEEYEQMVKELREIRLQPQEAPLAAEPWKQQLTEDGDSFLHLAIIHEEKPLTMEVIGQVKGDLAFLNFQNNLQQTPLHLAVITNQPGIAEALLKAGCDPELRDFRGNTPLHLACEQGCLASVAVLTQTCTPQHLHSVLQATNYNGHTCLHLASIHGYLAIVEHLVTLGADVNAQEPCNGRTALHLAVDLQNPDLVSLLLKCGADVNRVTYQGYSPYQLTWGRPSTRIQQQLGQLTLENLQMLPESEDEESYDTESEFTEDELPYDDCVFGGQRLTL
Method in brief: (§2)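 Cells were pretreated with compound for 3 h before LPS addition. Equal protein by BCA went onto 10% SDS-PAGE and nitrocellulose, probed for iNOS, NF-κB, IκBα and p-IκBα with chemiluminescence detection.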

[7] = target: T1, NF-kappa-B inhibitor alpha (Mus musculus); assay: Inhibition of IkappaBalpha phosphorylation in LPS-induced mouse RAW264.7 cells assessed as reduction in NFkappaB expression preincubated for 3 hrs followed by LPS-stimulation and measured by Western blot analysis; assay type: cell-based; method in brief: as §2
[8] = target: T1, NF-kappa-B inhibitor alpha (Mus musculus); assay: Inhibition of LPS-induced IkappaBalpha phosphorylation in mouse RAW264.7 cells at 10 uM preincubated for 3 hrs followed by LPS-stimulation and measured by Western blot analysis; assay type: cell-based; method in brief: as §2
[9] = target: T1, NF-kappa-B inhibitor alpha (Mus musculus); assay: Inhibition of IkappaBalpha phosphorylation in LPS-stimulated mouse RAW264.7 cells assessed as reduction in NF-kappaB p65 nuclear translocation at 5 to 10 uM pretreated for 2 hrs followed by LPS-stimulation measured after 12 hrs by DAPI staining based immunofluorescence assay; assay type: cell-based
Method in brief: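 Cells at 70% confluence were pretreated with DMSO, given 5 or 10 μM compound for 2 h, then activated with 1 μg/mL LPS for 12 h. Cells were fixed in 4% paraformaldehyde, permeabilized with 0.25% Triton X-100 and blocked with 5% BSA. Staining used P65 antibody (1:1000, 4 °C overnight), AlexaFluor488 secondary (1:500, 1 h) and DAPI for nuclei.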

| SMILES | IC50 (RAW264.7 [1]) [µM] | IC50 (RAW264.7 [2]) [µM] | also measured |
| --- | --- | --- | --- |
| C=C1CC[C@H]2[C@@H](/C=C(\C)C(=O)[C@@]3(OC(C)=O)C[C@H](C)[C@H](OC(=O)c4cccnc4)[C@@H]3[C@H]1OC(C)=O)C2(C)C | 100 | > 50 | – |
| CC(=O)OC/C1=C/[C@H]2[C@@H](OC(=O)[C@H](O)c3ccccc3)[C@@H](C)C[C@]2(OC(C)=O)C(=O)/C(C)=C/[C@@H]2[C@H](CC1)C2(C)C | > 50 | > 50 | – |
| C=C1[C@@H](OC(=O)c2cccnc2)C[C@H]2[C@@H](/C=C(\C)C(=O)[C@@]3(OC(C)=O)C[C@H](C)[C@H](OC(=O)c4ccccc4)[C@@H]3[C@H]1OC(C)=O)C2(C)C | 2.6 | > 50 | – |
| CC(=O)O[C@@H]1[C@H]2[C@@H](OC(=O)Cc3ccccc3)[C@@H](C)C[C@]2(OC(C)=O)C(=O)/C(C)=C/[C@@H]2[C@H](CC[C@]13CO3)C2(C)C | 9.9 | > 50 | – |
| CC(=O)O[C@]12C[C@H](C)[C@H](OC(=O)/C=C/c3ccccc3)[C@@H]1/C=C(/CO)CC[C@H]1[C@@H](/C=C(\C)C2=O)C1(C)C | 26 | > 50 | – |
| CC(=O)OC/C1=C\C[C@H]2[C@@H](/C=C(\C)C(=O)[C@@]3(O)C[C@H](C)[C@H](OC(=O)c4ccccc4)[C@@H]3[C@H]1OC(C)=O)C2(C)C | > 100 | > 50 | – |
| CCCCCC(=O)O[C@H]1[C@@H](C)C[C@]2(OC(C)=O)C(=O)/C(C)=C/[C@@H]3[C@H](CC/C(CO)=C\[C@@H]12)C3(C)C | 9.3 | > 50 | – |
| C=C1[C@@H](OC(=O)c2ccccc2)C[C@H]2[C@@H](/C=C(\C)C(=O)[C@@]3(OC(C)=O)C[C@H](C)[C@H](OC(=O)c4ccccc4)[C@@H]3[C@H]1OC(C)=O)C2(C)C | > 100 | > 50 | – |
| C[C@@H]1C[C@H]2[C@@H]3CCC4=CC(=O)C=C[C@]4(C)[C@@]3(F)[C@@H](O)C[C@]2(C)[C@@]1(O)C(=O)CO [DEXAMETHASONE] | 7.9 | – | – |
| C=C1CC[C@H]2[C@@H](/C=C(\C)C(=O)[C@@]3(OC(C)=O)C[C@H](C)[C@H](OC(=O)c4ccccc4)[C@@H]3[C@H]1OC(C)=O)C2(C)C | 8.3 | > 50 | – |
| CC(=O)O[C@]12C[C@H](C)[C@H](OC(=O)Cc3ccccc3)[C@@H]1/C=C(/CO)CC[C@H]1[C@@H](/C=C(\C)C2=O)C1(C)C | > 100 | > 50 | – |
| CC(=O)OC/C1=C/[C@@H]2[C@@H](O)[C@@H](C)C[C@]2(OC(C)=O)C(=O)/C(C)=C/[C@@H]2[C@H](CC1)C2(C)C | > 50 | > 50 | – |
| C=C1CC[C@H]2[C@@H](/C=C(\C)C(=O)[C@@]3(OC(C)=O)C[C@H](C)[C@H](OC(=O)/C=C/c4ccccc4)[C@@H]3[C@H]1O)C2(C)C | 3 | > 50 | Activity (RAW264.7 [3]): Toxic; inhibition (RAW264.7 [4]): Dose-dependent effect; inhibition (RAW264.7 [5]): Dose-dependent effect; inhibition [6]: Dose-dependent effect; inhibition [7]: Dose-dependent effect; inhibition [8]: Active; inhibition [9]: Active |
| CC(=O)O[C@]12C[C@H](C)[C@H](O)[C@@H]1[C@H]1O[C@]1(C)CC[C@H]1[C@H](/C=C(\C)C2=O)C1(C)C | > 100 | > 50 | – |
| C=C1[C@@H](OC(=O)c2ccccc2)C[C@H]2[C@@H](/C=C(\C)C(=O)[C@@]3(O)C[C@H](C)[C@H](OC(=O)c4ccccc4)[C@@H]3[C@H]1OC(C)=O)C2(C)C | 15.2 | > 50 | – |
| C=C1[C@H](OC(C)=O)C[C@H]2[C@@H](/C=C(\C)C(=O)[C@@]3(OC(C)=O)C[C@H](C)[C@H](OC(=O)c4ccccc4)[C@@H]3[C@H]1O)C2(C)C | 4 | > 50 | – |
| C=C1[C@H](O)C[C@H]2[C@@H](/C=C(\C)C(=O)[C@@]3(OC(C)=O)C[C@H](C)[C@H](OC(=O)c4ccccc4)[C@@H]3[C@H]1OC(C)=O)C2(C)C | 5 | > 50 | – |
